Reference: ChEMBL document CHEMBL5661979, “Pharmacological inhibition of BMK1 suppresses tumor growth through promyelocytic leukemia protein” (Cancer Cell, 2010)

Columns and labels:
[1] = biological target: Serine/threonine-protein kinase PLK4 (Homo sapiens) (UniProt O00444); test: Inhibition of PLK4 (unknown origin) assessed as remaining activity at 10 uM by ATP-competition binding assay relative to control
[2] = biological target: T1, Serine/threonine-protein kinase Nek9 (Homo sapiens) (UniProt Q8TD19); test: Inhibition of NEK9 in human HeLa cells lysate at 10 uM pre incubated for 15 mins followed by ADP acyl phosphate probe addition and measured after 10 mins by LC-MS/MS analysis relative to control; assay type: subcellular; settings: time 25.0 min
T1 sequence (whole entry): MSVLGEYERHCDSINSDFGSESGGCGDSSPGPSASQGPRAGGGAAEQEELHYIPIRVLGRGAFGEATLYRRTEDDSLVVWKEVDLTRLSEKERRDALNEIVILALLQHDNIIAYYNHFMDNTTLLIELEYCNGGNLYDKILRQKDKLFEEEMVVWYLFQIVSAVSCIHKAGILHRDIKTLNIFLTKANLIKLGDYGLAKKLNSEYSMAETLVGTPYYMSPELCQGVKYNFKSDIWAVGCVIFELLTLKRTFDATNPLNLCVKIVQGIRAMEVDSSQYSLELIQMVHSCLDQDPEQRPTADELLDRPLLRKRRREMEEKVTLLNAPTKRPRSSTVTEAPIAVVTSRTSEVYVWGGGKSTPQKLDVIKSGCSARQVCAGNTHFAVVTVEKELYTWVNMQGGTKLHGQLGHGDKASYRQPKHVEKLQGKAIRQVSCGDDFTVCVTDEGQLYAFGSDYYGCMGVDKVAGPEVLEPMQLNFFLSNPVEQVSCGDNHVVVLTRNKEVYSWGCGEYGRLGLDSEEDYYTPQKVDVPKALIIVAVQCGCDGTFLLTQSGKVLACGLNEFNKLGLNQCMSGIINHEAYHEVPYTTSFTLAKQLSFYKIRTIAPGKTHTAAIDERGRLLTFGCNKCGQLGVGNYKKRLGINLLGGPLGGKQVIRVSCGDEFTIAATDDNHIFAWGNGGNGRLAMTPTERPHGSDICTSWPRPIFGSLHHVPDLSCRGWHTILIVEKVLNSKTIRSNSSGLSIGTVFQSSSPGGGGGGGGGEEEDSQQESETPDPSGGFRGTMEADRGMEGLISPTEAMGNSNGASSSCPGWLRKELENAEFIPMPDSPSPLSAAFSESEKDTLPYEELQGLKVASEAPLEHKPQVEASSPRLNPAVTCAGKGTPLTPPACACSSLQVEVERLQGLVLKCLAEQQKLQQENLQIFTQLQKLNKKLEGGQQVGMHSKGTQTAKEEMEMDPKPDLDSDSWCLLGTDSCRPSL

[3] = biological target: T2, Mixed lineage kinase domain-like protein (Homo sapiens) (UniProt Q8NB16); test: Inhibition of MLKL in human HeLa cells lysate at 2 uM pre incubated for 15 mins followed by ADP acyl phosphate probe addition and measured after 10 mins by LC-MS/MS analysis relative to control; assay type: subcellular; settings: time 25.0 min
T2 sequence (whole entry): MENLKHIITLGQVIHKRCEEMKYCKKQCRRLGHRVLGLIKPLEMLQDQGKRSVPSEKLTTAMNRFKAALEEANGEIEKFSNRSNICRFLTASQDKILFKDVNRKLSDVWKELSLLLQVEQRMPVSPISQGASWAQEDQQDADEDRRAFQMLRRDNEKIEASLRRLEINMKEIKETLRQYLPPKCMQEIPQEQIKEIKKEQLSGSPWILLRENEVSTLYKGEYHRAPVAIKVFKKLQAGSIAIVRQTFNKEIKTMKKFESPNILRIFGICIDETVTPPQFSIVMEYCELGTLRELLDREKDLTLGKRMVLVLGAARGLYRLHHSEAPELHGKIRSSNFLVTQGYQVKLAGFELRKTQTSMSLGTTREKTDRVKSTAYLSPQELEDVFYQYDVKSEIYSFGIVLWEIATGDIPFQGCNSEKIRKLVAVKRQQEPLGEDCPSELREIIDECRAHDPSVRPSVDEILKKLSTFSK

[4] = biological target: T3, Phosphatidylinositol 5-phosphate 4-kinase type-2 gamma (Homo sapiens) (UniProt Q8TBX8); test: Inhibition of PIP5K2C LIP2 site in human HeLa cells lysate at 50 uM pre incubated for 15 mins followed by ATP acyl phosphate probe addition and measured after 10 mins by LC-MS/MS analysis relative to control; assay type: subcellular; settings: time 25.0 min
T3 sequence (whole entry): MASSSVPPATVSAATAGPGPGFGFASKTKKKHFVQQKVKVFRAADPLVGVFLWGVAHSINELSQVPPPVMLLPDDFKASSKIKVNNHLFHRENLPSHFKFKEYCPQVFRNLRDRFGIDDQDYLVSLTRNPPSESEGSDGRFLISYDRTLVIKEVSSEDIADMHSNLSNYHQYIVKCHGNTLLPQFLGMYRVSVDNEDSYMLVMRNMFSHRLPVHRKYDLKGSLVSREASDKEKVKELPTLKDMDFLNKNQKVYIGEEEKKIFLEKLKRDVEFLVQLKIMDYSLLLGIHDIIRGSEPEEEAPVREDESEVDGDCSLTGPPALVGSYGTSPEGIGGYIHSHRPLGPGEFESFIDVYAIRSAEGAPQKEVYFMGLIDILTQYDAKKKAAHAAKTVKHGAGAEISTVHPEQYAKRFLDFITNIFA

[5] = biological target: Calcium/calmodulin-dependent protein kinase type II subunit gamma (Homo sapiens, UniProt Q13555); test: Inhibition of CAMK2g in human HeLa cells lysate at 2 uM pre incubated for 15 mins followed by ATP acyl phosphate probe addition and measured after 10 mins by LC-MS/MS analysis relative to control; assay type: subcellular; settings: time 25.0 min
Summary of the method: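 KiNativ-type profiling in HeLa lysate (5 mg/mL total protein). Lysate preincubated 15 min with inhibitor at 50, 10, 2, 0.8 or 0 μM, then ATP or ADP acylphosphate probe added (5 μM final) for 10 min. Reaction stopped with urea and analysed by targeted MS, using up to four fragment ions per kinase peptide-probe conjugate. % inhibition calculated against untreated lysate. Duplicate reactions.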

[6] = biological target: p38 delta/gamma (Homo sapiens) (UniProt O15264+P53778); test: Inhibition of p38d/p38g in human HeLa cells lysate at 2 uM pre incubated for 15 mins followed by ATP acyl phosphate probe addition and measured after 10 mins by LC-MS/MS analysis relative to control; assay type: subcellular; settings: time 25.0 min
[7] = biological target: Calcium/calmodulin-dependent protein kinase kinase 1 (Homo sapiens, UniProt Q8N5S9); test: Inhibition of CAMKK1 in human HeLa cells lysate at 2 uM pre incubated for 15 mins followed by ADP acyl phosphate probe addition and measured after 10 mins by LC-MS/MS analysis relative to control; assay type: subcellular; settings: time 25.0 min
Summary of the method: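 KiNativ profiling in HeLa lysate (5 mg/mL total protein). Lysate incubated 15 min with inhibitor at 50, 10, 2, 0.8 or 0 μM. ATP or ADP acylphosphate probe then added (5 μM final) and reacted 10 min. Reaction stopped with urea and analysed by targeted MS, using up to four fragment ions per kinase peptide-probe conjugate. % inhibition taken against untreated lysate. Run in duplicate.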

Sequence of Calcium/calmodulin-dependent protein kinase kinase 1 (Q8N5S9 whole entry, looked up, the tested form may be a part): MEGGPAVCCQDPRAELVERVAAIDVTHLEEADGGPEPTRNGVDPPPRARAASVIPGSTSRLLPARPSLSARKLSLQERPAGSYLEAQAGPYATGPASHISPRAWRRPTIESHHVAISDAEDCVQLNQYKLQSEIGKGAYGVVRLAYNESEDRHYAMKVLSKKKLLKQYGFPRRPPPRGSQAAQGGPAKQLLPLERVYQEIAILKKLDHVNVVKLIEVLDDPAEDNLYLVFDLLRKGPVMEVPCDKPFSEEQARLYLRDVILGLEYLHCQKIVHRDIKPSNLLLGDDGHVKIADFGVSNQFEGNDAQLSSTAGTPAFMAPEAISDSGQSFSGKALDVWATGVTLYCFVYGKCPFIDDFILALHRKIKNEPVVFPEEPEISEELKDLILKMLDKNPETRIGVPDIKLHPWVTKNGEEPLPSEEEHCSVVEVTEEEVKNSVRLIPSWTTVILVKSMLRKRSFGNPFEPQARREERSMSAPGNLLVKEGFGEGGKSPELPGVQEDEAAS
Sequence of Serine/threonine-protein kinase PLK4 (Homo sapiens) (O00444 whole entry): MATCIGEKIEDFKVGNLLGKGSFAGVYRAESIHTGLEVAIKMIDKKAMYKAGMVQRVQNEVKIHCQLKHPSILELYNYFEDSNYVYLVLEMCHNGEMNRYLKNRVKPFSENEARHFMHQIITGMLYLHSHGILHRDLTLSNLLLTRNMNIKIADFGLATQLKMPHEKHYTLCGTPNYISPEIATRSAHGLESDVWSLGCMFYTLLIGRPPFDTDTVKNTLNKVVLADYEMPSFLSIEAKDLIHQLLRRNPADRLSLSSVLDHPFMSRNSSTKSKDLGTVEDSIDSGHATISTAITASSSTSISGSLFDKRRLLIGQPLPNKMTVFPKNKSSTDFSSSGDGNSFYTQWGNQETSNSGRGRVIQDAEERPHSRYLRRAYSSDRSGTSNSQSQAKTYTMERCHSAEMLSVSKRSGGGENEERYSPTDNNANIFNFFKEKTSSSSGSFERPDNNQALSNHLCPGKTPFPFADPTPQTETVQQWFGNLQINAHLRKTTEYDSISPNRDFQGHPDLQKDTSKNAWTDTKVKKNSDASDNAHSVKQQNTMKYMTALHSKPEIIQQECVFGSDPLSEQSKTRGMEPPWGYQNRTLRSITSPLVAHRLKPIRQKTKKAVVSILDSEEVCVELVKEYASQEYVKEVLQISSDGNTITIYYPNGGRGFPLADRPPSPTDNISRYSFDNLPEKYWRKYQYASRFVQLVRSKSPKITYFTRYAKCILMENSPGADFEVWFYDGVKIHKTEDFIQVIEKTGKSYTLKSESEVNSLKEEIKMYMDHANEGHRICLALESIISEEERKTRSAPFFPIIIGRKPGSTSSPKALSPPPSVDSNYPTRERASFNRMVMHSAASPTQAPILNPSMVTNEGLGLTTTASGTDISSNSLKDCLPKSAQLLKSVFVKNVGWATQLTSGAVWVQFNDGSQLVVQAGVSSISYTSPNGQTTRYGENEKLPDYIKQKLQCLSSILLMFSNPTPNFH
Sequence of Calcium/calmodulin-dependent protein kinase type II subunit gamma (Q13555 whole entry, the tested form may be a part): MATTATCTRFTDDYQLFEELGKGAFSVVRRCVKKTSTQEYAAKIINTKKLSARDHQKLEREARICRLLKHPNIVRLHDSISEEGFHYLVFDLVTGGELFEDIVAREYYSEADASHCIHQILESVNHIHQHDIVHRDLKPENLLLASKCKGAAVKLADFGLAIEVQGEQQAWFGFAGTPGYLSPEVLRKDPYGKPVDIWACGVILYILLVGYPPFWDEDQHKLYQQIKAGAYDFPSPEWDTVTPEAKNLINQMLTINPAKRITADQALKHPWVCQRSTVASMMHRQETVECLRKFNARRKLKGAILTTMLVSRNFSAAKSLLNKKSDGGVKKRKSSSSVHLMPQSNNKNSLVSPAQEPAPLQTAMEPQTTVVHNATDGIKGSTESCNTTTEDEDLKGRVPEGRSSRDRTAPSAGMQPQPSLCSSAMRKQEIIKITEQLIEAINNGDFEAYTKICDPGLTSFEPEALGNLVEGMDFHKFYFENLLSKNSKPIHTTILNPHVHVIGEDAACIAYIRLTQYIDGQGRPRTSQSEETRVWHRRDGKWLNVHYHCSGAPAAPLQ

Q: How did the Activity [1] turn out when `CCOc1cc(N2CCC(O)CC2)ccc1Nc1ncc2c(n1)N(C)c1ccccc1C(=O)N2C` was run?
A: Its Activity is 2.8%.

Q: What about the inhibition [2] of the same compound?
A: The inhibition was 4.3%.

Q: And the inhibition [3]?
A: The inhibition was 35.6%.

Q: And the inhibition [4]?
A: Its inhibition is 12.7%.

Q: And the inhibition [5]?
A: The inhibition was 3%.

Q: What about the inhibition [6] of the same compound?
A: The inhibition was 100%.

Q: And the inhibition [7]?
A: The inhibition was -5.2%.
